Test results as given in ChEMBL document CHEMBL1123282, “Antiinflammatory activity of substituted 6-hydroxypyrimido[2,1-f]purine-2,4,8(1H,3H,9H)-triones. Atypical nonsteroidal antiinflammatory agents” (J Med Chem, 1986).

Tests used:
Rattus norvegicus [1] = test: Compound was tested in vivo for antiinflammatory activity against chronic adjuvant arthritic rat by therapeutic inhibition 2 degree paw after peroral administration of 3 mg/kg of dose; assay type: functional; conditions: route oral
[2] = Plasma level data at a dose of 20 mg/kg, iv after 1 hr; assay type: ADME, organism-based; set-up: dose 20 mg/kg, route intravenous; conditions: read-out: Plasma level
How it was run: (§1)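 Male Lewis rats get a single iv or oral dose of the sodium salt, suspended in 0.4% (w/v) methyl cellulose. Plasma drug levels are measured by HPLC at the timed points and given as mean ± SD, n = 3.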

[3] = Plasma level data at a dose of 20 mg/kg, iv after 6 hr; assay type: ADME, organism-based; set-up: dose 20 mg/kg, route intravenous; conditions: read-out: Plasma level; how it was run: as §1
[4] = Plasma level data at a dose of 20 mg/kg, po after 1 hr; assay type: ADME, organism-based; set-up: dose 20 mg/kg, route oral; conditions: read-out: Plasma level; how it was run: as §1
[5] = Plasma level data at a dose of 20 mg/kg, iv after 0.5 hr; assay type: ADME, organism-based; set-up: dose 20 mg/kg, route intravenous; conditions: read-out: Plasma level; how it was run: as §1
Rattus norvegicus [6] = test: Compound was tested in vivo for antiinflammatory activity against chronic adjuvant arthritic rat by therapeutic inhibition 1 degree paw after peroral administration of 1 mg/kg of dose; assay type: functional; conditions: route oral
[7] = Plasma level data at a dose of 20mg/kg, po after 2 hr; assay type: ADME, organism-based; conditions: read-out: Plasma level; how it was run: as §1
[8] = Plasma level data at a dose of 20 mg/kg, po after 4 hr; assay type: ADME, organism-based; set-up: dose 20 mg/kg, route oral; conditions: read-out: Plasma level; how it was run: as §1
Rattus norvegicus [9] = test: Compound was tested in vivo for antiinflammatory activity against chronic adjuvant arthritic rat by therapeutic inhibition 2 degree paw after peroral administration of 1 mg/kg of dose; assay type: functional; conditions: route oral
Rattus norvegicus [10] = test: compound was tested for antiinflammatory activity against collagen II arthritis in rats, activity% inhibition in injected paw edema; assay type: functional
How it was run: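 Arthritis induced in rats by injection of bovine articular cartilage type II collagen (dissolved in 0.01 M AcOH, dialysed against saline) mixed 1:1 with incomplete Freund's adjuvant. Paw inflammation checked weekly for 7 weeks. Inhibition = [Δpaw vol(collagen) − Δpaw vol(collagen + drug)]/[Δpaw vol(collagen) − Δpaw vol(ICFA control)] × 100. Bone damage scored by lateral-projection radiography; p ≤ 0.05 by Student's t-test.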

[11] = Plasma level data at a dose of 20mg/kg, po after 0.5 hr; assay type: ADME, organism-based; conditions: read-out: Plasma level; how it was run: as §1
Rattus norvegicus [12] = test: Compound was tested for intestinal ulcerogenic effect in rats, activity expressed as ulcer incidence at a dose of 30 mg/kg; assay type: functional
How it was run: (§2)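 Normal fed rats were gavaged once daily for three consecutive days at 10–300 mg/kg and killed 24 h after the last dose. Intestines were examined for ulcers, recording incidence per group of 8 and a lesion score (±SE).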

Rattus norvegicus [13] = test: Compound was tested for intestinal ulcerogenic effect in rats at a dose of 100 mg/kg; assay type: functional; how it was run: as §2
Rattus norvegicus [14] = species: Rattus norvegicus; test: Delayed Type hypersensitivity (DTH) is measured by increase in ear thickness 24 hours after antigen injection into pinna 10e-3; assay type: functional
Rattus norvegicus [15] = test: Compound was tested in vivo for antiinflammatory activity against chronic adjuvant arthritic rat by therapeutic inhibition 1 degree paw after peroral administration of 18 mg/kg of dose; assay type: functional; conditions: route oral
Rattus norvegicus [16] = test: Compound was tested for intestinal ulcerogenic effect in rats, activity expressed as lesion score at a dose of 300 mg/kg; assay type: functional; how it was run: as §2
Rattus norvegicus [17] = test: Compound was tested for intestinal ulcerogenic effect in rats, activity expressed as ulcer incidence at a dose of 300 mg/kg; assay type: functional; how it was run: as §2
Rattus norvegicus [18] = test: Compound was tested for intestinal ulcerogenic effect in rats, activity expressed as lesion score at a dose of 30 mg/kg; assay type: functional; how it was run: as §2
Rattus norvegicus [19] = test: Compound was tested for gastric ulcerogenic effect in rats, activity expressed as lesion length at a dose of 300 mg/kg
Rattus norvegicus [20] = test: Compound was tested for gastric ulcerogenic effect in rats, activity expressed as lesion length at a dose of 10 mg/kg
Rattus norvegicus [21] = test: Compound was tested for gastric ulcerogenic effect in rats, activity expressed as lesion length at a dose of 100 mg/kg
Rattus norvegicus [22] = test: Compound was tested for intestinal ulcerogenic effect in rats at a dose of 10 mg/kg; assay type: functional; how it was run: as §2
Rattus norvegicus [23] = test: Compound was tested for intestinal ulcerogenic effect in rats, activity expressed as lesion score at a dose of 100 mg/kg; assay type: functional; how it was run: as §2
Rattus norvegicus [24] = test: Compound was tested for intestinal ulcerogenic effect in rats, activity expressed as lesion score at a dose of 10 mg/kg; assay type: functional; how it was run: as §2
Rattus norvegicus [25] = test: Compound was tested for gastric ulcerogenic effect in rats, activity expressed as lesion length at a dose of 30 mg/kg
Rattus norvegicus [26] = test: Compound was tested for intestinal ulcerogenic effect in rats, activity expressed as ulcer incidence at a dose of 10 mg/kg; assay type: functional; how it was run: as §2
[27] = Plasma level data at a dose of 36 mg/kg, po after 0.25 hr; assay type: ADME, organism-based; set-up: dose 36 mg/kg, route oral; conditions: read-out: Plasma level; how it was run: as §1
Rattus norvegicus [28] = test: Compound was tested in vivo for antiinflammatory activity against chronic adjuvant arthritic rat by therapeutic percentage inhibition 1 degree paw after peroral administration of 30 mg/kg of dose; assay type: functional
Rattus norvegicus [29] = test: Compound was tested in vivo for antiinflammatory activity against chronic adjuvant arthritic rat by therapeutic percentage inhibition 2 degree paw after peroral administration of 3.3 mg/kg of dose; assay type: functional; conditions: route oral
[30] = Plasma level data at a dose of 36 mg/kg, po after 12 hr; assay type: ADME, organism-based; set-up: dose 36 mg/kg, route oral; conditions: read-out: Plasma level
How it was run: (§3)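 Male Lewis rats given a single po dose of the sodium salt suspended in 0.4% (w/v) methyl cellulose. Plasma drug levels measured by HPLC at set times up to 12 h; values are mean ± SD, n = 3.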

[31] = Plasma level data at a dose of 36 mg/kg, po after 2 hr; assay type: ADME, organism-based; set-up: dose 36 mg/kg, route oral; conditions: read-out: Plasma level; how it was run: as §3
[32] = Plasma level data at a dose of 36 mg/kg, iv after 4 hr; assay type: ADME, organism-based; set-up: dose 36 mg/kg, route intravenous; conditions: read-out: Plasma level; how it was run: as §1
[33] = Plasma level data at a dose of 36 mg/kg, po after 6 hr; assay type: ADME, organism-based; set-up: dose 36 mg/kg, route oral; conditions: read-out: Plasma level; how it was run: as §3
[34] = Plasma level data at a dose of 36 mg/kg, iv after 6 hr; assay type: ADME, organism-based; set-up: dose 36 mg/kg, route intravenous; conditions: read-out: Plasma level; how it was run: as §1
Rattus norvegicus [35] = test: Compound was tested in vivo for antiinflammatory activity against chronic adjuvant arthritic rat by therapeutic percentage inhibition 1 degree paw after peroral administration of 3.3 mg/kg of dose; assay type: functional; conditions: route oral
Rattus norvegicus [36] = test: Compound was tested in vivo for antiinflammatory activity against chronic adjuvant arthritic rat by therapeutic percentage inhibition 2 degree paw after peroral administration of 10 mg/kg of dose; assay type: functional; conditions: route oral
[37] = Plasma level data at a dose of 36 mg/kg, iv after 0.5 hr; assay type: ADME, organism-based; set-up: dose 36 mg/kg, route intravenous; conditions: read-out: Plasma level; how it was run: as §1
Rattus norvegicus [38] = species: Rattus norvegicus; test: Delayed Type hypersensitivity (DTH) is measured by increase in ear thickness 24 hours after antigen injection into pinna (10E-3); assay type: functional
Rattus norvegicus [39] = test: Compound was tested for intestinal Ulcerogenic effect in rats, activity expressed as ulcer incidence at a dose of 300 mg/kg; assay type: functional; how it was run: as §2
[40] = Plasma level data at a dose of 36 mg/kg, iv after 1 hr; assay type: ADME, organism-based; set-up: dose 36 mg/kg, route intravenous; conditions: read-out: Plasma level; how it was run: as §1
[41] = Plasma level data at a dose of 36 mg/kg, iv after 2 hr; assay type: ADME, organism-based; set-up: dose 36 mg/kg, route intravenous; conditions: read-out: Plasma level; how it was run: as §1
[42] = Plasma level data at a dose of 36 mg/kg, po after 0.5 hr; assay type: ADME, organism-based; set-up: dose 36 mg/kg, route oral; conditions: read-out: Plasma level; how it was run: as §1
[43] = Plasma level data at a dose of 36 mg/kg, iv after 0.25 hr; assay type: ADME, organism-based; set-up: dose 36 mg/kg, route intravenous; conditions: read-out: Plasma level; how it was run: as §1
Rattus norvegicus [44] = test: Compound was tested for intestinal Ulcerogenic effect in rats, activity expressed as lesion score at a dose of 300 mg/kg; assay type: functional; how it was run: as §2

SMILES: CC(C)=CCc1c(O)n(Cc2ccccc2)c2nc3c(c(=O)n(C)c(=O)n3C)n2c1=O
- inhibition in vivo at 3 mg/kg (Rattus norvegicus [1]): 51%
- concentration at 1 h [2]: 74.7 µg/mL
- concentration at 6 h [3]: 35.1 µg/mL
- concentration at 1 h [4]: 17.3 µg/mL
- concentration at 0.5 h [5]: 78.6 µg/mL
- inhibition in vivo at 1 mg/kg (Rattus norvegicus [6]): 0%
- concentration at 2 h [7]: 21.9 µg/mL
- concentration at 4 h [8]: 39 µg/mL
- inhibition in vivo at 1 mg/kg (Rattus norvegicus [9]): 37%
- Inhibition (Rattus norvegicus [10]): 0%
- concentration at 0.5 h [11]: 10.8 µg/mL

SMILES: CC(C)=CCc1c(O)n(Cc2ccc(F)cc2)c2nc3c(c(=O)n(C)c(=O)n3C)n2c1=O
- Ulcer incidence (Rattus norvegicus [12]): 0 number/group
- Ulcer incidence (Rattus norvegicus [13]): 0 number/group
- DTH (Rattus norvegicus [14]): 47.3 10e-3mm
- inhibition in vivo at 18 mg/kg (Rattus norvegicus [15]): 39%
- Lesion length (Rattus norvegicus [16]): 0.2 mm rat-1
- Ulcer incidence (Rattus norvegicus [17]): 2 number/group
- Lesion length (Rattus norvegicus [18]): 0 mm rat-1
- Length (Rattus norvegicus [19]): 3 mm rat-1
- Length (Rattus norvegicus [20]): 0 mm rat-1
- Length (Rattus norvegicus [21]): 0.1 mm rat-1
- Ulcer incidence (Rattus norvegicus [22]): 0 number/group
- Lesion length (Rattus norvegicus [23]): 0 mm rat-1
- Lesion length (Rattus norvegicus [24]): 0 mm rat-1
- Length (Rattus norvegicus [25]): 0.1 mm rat-1
- Ulcer incidence (Rattus norvegicus [26]): 0 number/group

SMILES: CCCc1c(O)n(Cc2ccc(F)cc2)c2nc3c(c(=O)n(C)c(=O)n3C)n2c1=O
- concentration at 0.25 h [27]: 20 µg/mL
- inhibition in vivo at 30 mg/kg (Rattus norvegicus [28]; Rattus norvegicus, po): 47%
- Inhibition (Rattus norvegicus [28]; route oral, 30 mg/kg): 47%
- inhibition in vivo at 3.3 mg/kg (Rattus norvegicus [29]): 30%
- concentration at 12 h [30]: 35.9 µg/mL
- concentration at 2 h [31]: 66.1 µg/mL
- concentration at 4 h [32]: 72.4 µg/mL
- concentration at 6 h [33]: 21 µg/mL
- concentration at 6 h [34]: 78.3 µg/mL
- inhibition in vivo at 3.3 mg/kg (Rattus norvegicus [35]): 7%
- inhibition in vivo at 10 mg/kg (Rattus norvegicus [36]): 38%
- concentration at 0.5 h [37]: 107 µg/mL
- DTH (Rattus norvegicus [38]): 34.1 10e-3mm
- Ulcer incidence (Rattus norvegicus [39]): 0 number/group
- concentration at 1 h [40]: 107 µg/mL
- concentration at 2 h [41]: 128 µg/mL
- concentration at 0.5 h [42]: 45.1 µg/mL
- concentration at 0.25 h [43]: 140 µg/mL
- Lesion score (Rattus norvegicus [44]): 0 mm rat-1
